proCasp3 act – activates human procaspase-3; P42574; recombinant procaspase-3 D3A, Ac-DEVD-pNA absorbance 405 nm; activation, % at 8.5 µM; hit rate 0.11% among 330,000;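 active = activation above the mean of all tested compounds plus 3 SD, cut at about 21% in these data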;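 note: 0% = DMSO alone and 100% = DMSO wells spiked with extra 5 µM PC-3 D3A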
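Test system: Procaspase-3 D3A mutant, all three cleavage aspartates alanine | Dosing: Single dose, 8.5 µM nominal compound, 0.8% DMSO | Schedule: 1 h preincubation, 2 h reaction | Technique: 405 nm absorbance of p-nitroaniline, reads at 0 and 120 min | Repeats: One well per compound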
proCasp7 act – counter-screen for procaspase-3 activators: activators of human procaspase-7 | recombinant procaspase-7, Ac-DEVD-pNA absorbance 405 nm; D23A/D198A/D206A triple mutant, cannot self-cleave; scale: DMSO 0, 5 µM enzyme 100 | hit rate 0.093% among 330,000 | P55210 | activation, % at 8.5 µM;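 active = percent activation above the screen-wide mean plus 3 SD, cut at about 25% in these data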
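System: Procaspase-7 triple mutant (PC-7 D3A); measure: % activation from two-timepoint absorbance difference, scaled to controls; times: 1 h compound preincubation, 2 h substrate cleavage, 25 °C; also added: Ac-DEVD-pNA substrate, 400 µM as added; measured by: Epi-absorbance of released pNA at 405 nm, two timepoints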
EBNA-1 inhibitor – blocks EBNA-1 binding to DNA | EBNA-1 DNA binding, fluorescence polarization | inhibition, % at 14.8 µM | hit rate 0.34% among 300,000; in the data active = inhibition above about 28%
Apaf-1 inh – human Apaf-1 inhibition; O14727; reconstituted apoptosome caspase-3 activity, DEVD-Rh110 fluorescence; inhibition, % at 20 µM; hit rate 0.71% among 330,000; active = inhibition of at least 40% at 20 µM;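 note: plate controls were DMSO wells for no effect and DEVD-CHO caspase inhibitor wells for full effect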
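Assay system – apoptosome proteins · Medium – Hepes buffer, pH 7.5 · Also added – cytochrome c with DEVD-Rh110 · Timing – 30 min compound preincubation, 50 min activation, room temperature · Detection – Rh110 fluorescence, excitation 480 nm, emission 540 nm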
GSTO1 inh – GSTO1 inhibition, counter-screen for RBBP9 inhibitors | P78417 | recombinant GSTO1, activity-based probe fluorescence polarization | inhibition, % at 5.96 µM | hit rate 1.1% among 300,000;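 active = inhibition above the campaign mean inhibition plus 3 SD, cut at about 35% in these data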;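 note: 0% = GSTO1-1 with DMSO and 100% = wells lacking GSTO1-1 enzyme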
ZTA DNA inh – blocks Epstein-Barr virus ZTA, an EBNA-1 counter-screen. hit rate 0.15% among 320,000. ZTA-DNA binding, fluorescence polarization. inhibition, % at 11 µM. AID 2234; in the data active = inhibition above about 33%
EBNA-1 inh conf – EBNA-1 (EBV) inhibition, confirmation. shares compounds with EBNA-1 inhibitor. Recombinant EBNA-1 DBD, Cy5-DNA fluorescence polarization. inhibition, % at 14.8 µM. hit rate 35% among 830. AID 2292;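 active = mean inhibition across replicates above a set limit taken from the earlier primary screen, cut at about 28% in these data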;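 note: plate controls were EBNA-1 protein with DMSO for no effect and wells lacking EBNA-1 for full effect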
ZTA counter trip – counter-screen for EBNA-1 inhibitors: Epstein-Barr virus ZTA inhibitors, triplicate | shares compounds with EBNA-1 inhibitor | Zta-ZRE DNA binding, Cy5 fluorescence polarization | inhibition, % at 11.1 µM | 830 tested, under 10 active | AID 2328;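 active = mean inhibition over triplicates above a set limit taken from the primary EBNA-1 screen, cut at about 37% in these data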;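 note: purified full length Zta protein with Cy5 labeled ZRE DNA probe; 0% = Zta with DMSO and 100% = wells lacking Zta protein; inhibitors lower polarization by freeing the labeled DNA probe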
Starred values were filed as active, the others as inactive; nt = no result shown. Rows were chosen to be rich in hits. Some 1.8% of all compounds tested hit in one or more screens of this group.

SMILES	proCasp3 act	proCasp7 act	EBNA-1 inhibitor	Apaf-1 inh	GSTO1 inh	ZTA DNA inh	EBNA-1 inh conf	ZTA counter trip
COC(=O)c1c(NC(=O)C(=O)N2CCCC2)sc2c1CC(C)(C)OC2	-4.8	-0.9	0.4	6.1	-7.9	-15.1	nt	nt
Cc1cc(C)c(OCC(=O)OC(C)C(=O)NCc2ccccc2)c(C)c1 (configuration not stated)	nt	nt	nt	14.4	nt	nt	nt	nt
O=C1Nc2ccccc2C1=O	0.5	2.3	-4.4	-1.3	1.0	6.3	nt	nt
CCN(CC)S(=O)(=O)c1cc(NC(=O)c2ccc3c(c2)NC(=O)C(C)S3)ccc1C (configuration not stated)	1.4	0.1	nt	13.2	nt	7.8	nt	nt
Cn1c(=O)c(C(=O)CSc2nnc(Nc3ccccc3)s2)c(N)n(Cc2ccccc2)c1=O	1.7	7.1	35.1*	-5.5	-0.9	-3.3	13.8	4.0
COc1cc2nc(SCc3ccc(F)cc3)n(Cc3cccs3)c(=N)c2cc1OC	-1.2	5.2	4.3	11.6	-12.6	-17.1	nt	nt
CC(C)NC[C@H](O)c1ccc(O)c(O)c1	-6.5	-16.8	-2.4	-5.6	9.0	-0.5	nt	nt
COc1ccc(NC(=O)c2cc(S(=O)(=O)N3CCc4ccccc43)cn2C)cc1OC	15.1	0.6	39.8*	1.6	3.5	7.0	38.9*	-0.9
CC(=O)c1ccc(S(=O)(=O)N(C)CC(=O)Nc2ccc(C)cc2)cc1	-0.5	4.8	nt	-1.9	nt	4.5	nt	nt
CN(CC(=O)Nc1cccc2ccccc12)C(=O)c1ccc(F)cc1F	1.3	7.2	nt	-8.8	nt	7.1	nt	nt
COc1ccc(CNc2nc(NCc3ccc(OC)cc3)n(C(C)=O)n2)cc1	5.0	6.3	65.4*	-4.9	-20.1	-0.1	72.0*	8.8
O=C(CCn1c(=S)oc2ccccc21)Nc1ccc(F)cc1	-2.2	0.7	47.6*	-12.2	-0.7	6.7	19.0	1.7
C=CCN(c1ccccc1)S(=O)(=O)c1cccc(C(=O)OCC(=O)NCCOC)c1	-5.9	-5.5	-9.6	3.8	-2.0	-1.8	nt	nt
O=C1c2ccccc2C(=O)N1CCSc1ncn[nH]1	-3.5	1.5	5.3	-10.7	4.8	-0.5	nt	nt
Cc1nnc(N/N=C/C(C)c2ccccc2)[nH]c1=O (configuration not stated)	3.0	-1.4	4.0	-9.4	-4.5	-15.2	nt	nt
N#Cc1c2c(c(NCc3cccnc3)n3c1nc1ccccc13)CCC2	0.1	-2.6	77.2*	6.5	3.8	2.1	31.2*	4.2
CC[C@]12c3[nH]c4ccccc4c3CCN1C(=O)C(CC(=O)NCc1cccc(C(F)(F)F)c1)C[C@@H]2C(=O)N1CCN(C(=O)c2ccco2)CC1 (some centres not stated)	-3.7	-1.8	nt	21.5	nt	nt	nt	nt
Cc1ccc(-c2nnn(CC(=O)NCCc3ccc4c(c3)OCO4)n2)cc1	5.0	11.8	44.4*	-3.2	0.4	5.9	10.4	8.8
Cc1nn(Cc2ccccc2)c(C)c1NC(=O)c1cc(-c2ccc3c(c2)OCO3)on1	3.1	-4.8	42.0*	6.3	1.4	-12.9	42.5*	3.5
O=C(Nc1ccc(S(=O)(=O)N2CCC(C(=O)NC3CCCCC3)CC2)cc1)c1ccco1	1.1	-7.2	38.0*	0.5	3.7	-1.9	33.6*	0.4
COc1ccc(Nc2nc(NCc3ccco3)nc(N)c2[N+](=O)[O-])cc1	2.8	-6.2	39.0*	-22.2	3.5	17.1	12.1	1.1
COc1ccc(-c2ccc(C#N)c(SCC(=O)NC3CC3)n2)cc1OC	-1.6	6.1	32.3*	-6.0	-11.6	6.0	13.1	3.8
CCN1C(=O)c2cccc3c(S(=O)(=O)Nc4ccc(OC)cc4OC)ccc1c23	-6.1	4.6	32.2*	8.0	10.8	0.6	2.4	9.1
Cc1cc(C)c2sc(N(CCCN(C)C)C(=O)c3ccc(S(=O)(=O)N(C)Cc4ccccc4)cc3)nc2c1	6.4	3.8	-9.9	36.7	1.1	-9.7	nt	nt
CCNc1ccc(C(=O)OC(C(=O)NC(N)=O)C(C)C)cc1[N+](=O)[O-] (configuration not stated)	14.2	-2.5	32.7*	0.1	2.2	-0.1	-10.6	-4.6
SMILES	proCasp3 act	proCasp7 act	EBNA-1 inhibitor	Apaf-1 inh	GSTO1 inh	ZTA DNA inh	EBNA-1 inh conf	ZTA counter trip
COc1ccc(CC(=O)Nc2ccc3c(C)cc(=O)oc3c2)cc1OC	3.7	7.8	40.1*	-7.5	0.5	-8.5	8.2	0.3
CCOc1ccc(C(=O)NCCCCNC(=O)c2ccc(OCC)cc2)cc1	4.3	-9.0	28.1*	6.6	3.1	-5.9	25.1	0.3
c1ccc(-c2nnc(-c3ccco3)o2)cc1	4.2	3.2	8.8	-10.5	-4.7	-16.0	nt	nt
CC(C)Oc1ccc(S(=O)(=O)N2CCOCC2)cc1NC(=O)CCCSc1ccccc1	nt	nt	nt	21.1	nt	nt	nt	nt
COc1ccc(-c2ccc(C#N)c(SCC(=O)NCc3ccco3)n2)cc1OC	-12.7	-8.2	45.0*	-18.7	-6.5	-5.5	41.5*	0.5
CCOC(=O)N1CCN(C(=O)c2ccc(NS(=O)(=O)c3ccc4[nH]c(=O)[nH]c4c3)cc2)CC1	2.1	2.1	0.6	-0.8	-27.1	10.5	nt	nt
COc1ccc(-c2nnn(CC(=O)N(CC(=O)NCCC(C)C)Cc3cccs3)n2)cc1OC	0.0	4.6	30.3*	0.7	-0.2	-0.9	4.7	8.5
CCOC(=O)C1CCN(Cc2cccc(OCc3ccccc3)c2)CC1	0.1	-0.8	8.7	4.7	1.4	2.5	nt	nt
CC(=O)Nc1ccc(NC(=O)CSc2ccc(-c3cccs3)nn2)cc1	5.6	-5.1	41.4*	-9.7	-0.6	3.1	37.6*	0.5
O=C(c1ccc(-c2ccccc2Cl)o1)N1CCC1	nt	nt	nt	9.5	nt	nt	nt	nt
O=C(CCCCCn1c(=S)[nH]c2cc3c(cc2c1=O)OCO3)N1CCN(Cc2ccccc2)CC1	-2.3	7.5	36.6*	7.2	6.7	-0.8	69.4*	-3.2
O=C(NCc1ccc2c(c1)OCO2)C12CN(Cc3ccccc3)CC1C(c1cccc([N+](=O)[O-])c1)=NO2 (configuration not stated)	2.8	-5.7	174.0*	16.0	2.3	10.8	-20.7	-4.9

Screening results deposited in PubChem BioAssay by several laboratories.
